Experimental data published in ChEMBL document CHEMBL1275390, “Synthesis and discovery of water-soluble microtubule targeting agents that bind to the colchicine site on tubulin and circumvent Pgp mediated resistance” (J Med Chem, 2010).
The source made the active and inactive calls. The calls are words filed in the database; no cut-off is given here.

Experiments:
NCI-H322M = assay: Growth inhibition of human NCI-H322M cells by sulforhodamine B assay; format: functional
IGROV-1 = assay: Growth inhibition of human IGROV1 cells by sulforhodamine B assay; format: functional
HT-29 = assay: Growth inhibition of human HT-29 cells by sulforhodamine B assay; format: functional
NCI-H522 = assay: Growth inhibition of human NCI-H522 cells by sulforhodamine B assay; format: functional
MDA-MB-435 [1] = assay: Growth inhibition of human MDA-MB-435 cells by sulforhodamine B assay; format: functional
SNB-19 = assay: Growth inhibition of human SNB19 cells by sulforhodamine B assay; format: functional
SF-539 = assay: Growth inhibition of human SF539 cells by sulforhodamine B assay; format: functional
SK-OV-3 [2] = assay: Antiproliferative activity against human SKOV3 cells by sulforhodamine B assay; format: functional, cell-based
Outline: (§1)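 Antiproliferative read-out by sulforhodamine B assay. HeLa and SK-OV-3 cells were from ATCC; SK-OV-3 MDR-1-6/6 is the Pgp-overexpressing, MDR-1-transduced isogenic partner of the parental line. Each IC50 is the mean of at least 3 independent experiments, with triplicate points in each.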

Bos taurus = species on record: Bos taurus; assay: Displacement of [3H]colchicine from bovine brain tubulin at 5 uM after 10 mins
SK-MEL-5 = assay: Growth inhibition of human SK-MEL-5 cells by sulforhodamine B assay; format: functional
HCT-15 = assay: Growth inhibition of human HCT15 cells by sulforhodamine B assay; format: functional
OVCAR-4 = assay: Growth inhibition of human OVCAR4 cells by sulforhodamine B assay; format: functional
NCI-H23 = assay: Growth inhibition of human NCI-H23 cells by sulforhodamine B assay; format: functional
NCI-H460 = assay: Growth inhibition of human NCI-H460 cells by sulforhodamine B assay; format: functional
SK-MEL-2 = assay: Growth inhibition of human SK-MEL-2 cells by sulforhodamine B assay; format: functional
HL-60(TB) = assay: Growth inhibition of human HL-60(TB) cells by sulforhodamine B assay; format: functional
MDA-MB-435 [3] = assay: Cell cycle arrest in human MDA-MB-435 cells assessed as formation of aberrant mitotic spindles at 850 nM after 24 hrs using propidium iodide staining by flow cytometry; format: functional, cell-based
UO-31 = assay: Growth inhibition of human UO31 cells by sulforhodamine B assay; format: functional
786-0 = assay: Growth inhibition of human 786-0 cells by sulforhodamine B assay; format: functional
SF-295 = assay: Growth inhibition of human SF295 cells by sulforhodamine B assay; format: functional
LOX IMVI = assay: Growth inhibition of human LOXIMVI cells by sulforhodamine B assay; format: functional
SN12C = assay: Growth inhibition of human SN12C cells by sulforhodamine B assay; format: functional
EKVX = assay: Growth inhibition of human EKVX cells by sulforhodamine B assay; format: functional
NCI/ADR-RES = assay: Growth inhibition of human NCI/ADR-RES cells by sulforhodamine B assay; format: functional
MDA-MB-468 = assay: Growth inhibition of human MDA-MB-468 cells by sulforhodamine B assay; format: functional
HeLa [4] = assay: Antiproliferative activity against human HeLa cells expressing tubulin 3beta by sulforhodamine B assay; format: functional, cell-based
DU-145 = assay: Growth inhibition of human DU145 cells by sulforhodamine B assay; format: functional
SNB-75 = assay: Growth inhibition of human SNB75 cells by sulforhodamine B assay; format: functional
UACC-62 = assay: Growth inhibition of human UACC62 cells by sulforhodamine B assay; format: functional
SK-OV-3 [5] = assay: Antiproliferative activity against human SKOV3 cells expressing MDR1-6/6 by sulforhodamine B assay; format: functional, cell-based; outline: as §1
SR = assay: Growth inhibition of human SR cells by sulforhodamine B assay; format: functional
K562 = assay: Growth inhibition of human K562 cells by sulforhodamine B assay; format: functional
MDA-MB-231 = assay: Growth inhibition of human MDA-MB-231 cells by sulforhodamine B assay; format: functional
NCI-H226 = assay: Growth inhibition of human NCI-H226 cells by sulforhodamine B assay; format: functional
M14 = assay: Growth inhibition of human M14 cells by sulforhodamine B assay; format: functional
OVCAR-8 = assay: Growth inhibition of human OVCAR8 cells by sulforhodamine B assay; format: functional
MDA-MB-435 [6] = assay: Cell cycle arrest in human MDA-MB-435 cells assessed as mitotic accumulation at 850 nM after 24 hrs using propidium iodide staining by flow cytometry; format: functional, cell-based
Outline: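 Cells were then harvested, stained with Krishan's reagent (propidium iodide) and analysed by flow cytometry. Data are plotted as propidium iodide intensity versus number of events.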

A549 = assay: Growth inhibition of human A549 cells by sulforhodamine B assay; format: functional
ACHN = assay: Growth inhibition of human ACHN cells by sulforhodamine B assay; format: functional
RXF 393 = assay: Growth inhibition of human RXF393 cells by sulforhodamine B assay; format: functional
U-251 = assay: Growth inhibition of human U251 cells by sulforhodamine B assay; format: functional
CCRF-CEM = assay: Growth inhibition of human CCRF-CEM cells by sulforhodamine B assay; format: functional
COLO 205 = assay: Growth inhibition of human COLO205 cells by sulforhodamine B assay; format: functional
HeLa [7] = assay: Antiproliferative activity against human HeLa cells by sulforhodamine B assay; format: functional, cell-based; outline: as §1
OVCAR-3 = assay: Growth inhibition of human OVCAR-3 cells by sulforhodamine B assay; format: functional
SK-MEL-28 = assay: Growth inhibition of human SK-MEL-28 cells by sulforhodamine B assay; format: functional
A498 = assay: Growth inhibition of human A498 cells by sulforhodamine B assay; format: functional
SK-OV-3 [8] = assay: Growth inhibition of human SKOV3 cells by sulforhodamine B assay; format: functional
MOLT-4 = assay: Growth inhibition of human MOLT4 cells by sulforhodamine B assay; format: functional
TK-10 = assay: Growth inhibition of human TK10 cells by sulforhodamine B assay; format: functional
SF-268 = assay: Growth inhibition of human SF268 cells by sulforhodamine B assay; format: functional
OVCAR-5 = assay: Growth inhibition of human OVCAR5 cells by sulforhodamine B assay; format: functional
KM12 = assay: Growth inhibition of human KM12 cells by sulforhodamine B assay; format: functional
HCC 2998 = assay: Growth inhibition of human HCC2998 cells by sulforhodamine B assay; format: functional
MCF7 = assay: Growth inhibition of human MCF7 cells by sulforhodamine B assay; format: functional
[9] = Growth inhibition of human Hs 578T cells by sulforhodamine B assay; format: functional
HOP-62 = assay: Growth inhibition of human HOP62 cells by sulforhodamine B assay; format: functional
PC-3 = assay: Growth inhibition of human PC3 cells by sulforhodamine B assay; format: functional
HOP-92 = assay: Growth inhibition of human HOP92 cells by sulforhodamine B assay; format: functional
SW-620 = assay: Growth inhibition of human SW620 cells by sulforhodamine B assay; format: functional
MDA-MB-435 [10] = assay: Antiproliferative activity against human MDA-MB-435 cells by sulforhodamine B assay; format: functional, cell-based
Outline: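 SRB assay against cancer cells obtained from ATCC (MDA-MB-435, HeLa). IC50 is the concentration giving 50% inhibition of proliferation, taken as the mean of at least 3 independent experiments, each run in triplicate points.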

SK-OV-3 [11] = assay: Relative resistance, ratio of IC50 for human SKOV3 cells expressing MDR1-6/6 to IC50 for human SKOV3 cells; format: functional
Outline: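 Relative resistance (Rr) is the SRB-derived IC50 in Pgp-overexpressing, MDR-1-transduced SK-OV-3 MDR-1-6/6 cells divided by the IC50 in parental SK-OV-3 cells.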

HeLa [12] = assay: Relative resistance, ratio of IC50 for human HeLa cells expressing tubulin 3beta to IC50 for human HeLa cells; format: functional

SMILES: COc1ccc(N(C)c2nc(C)nc3[nH]ccc23)cc1
- GI50 (NCI-H322M): 428 nM
- GI50 (IGROV-1): 340 nM
- GI50 (HT-29): 279 nM
- GI50 (NCI-H522): 40.2 nM
- GI50 (MDA-MB-435 [1]): 44.2 nM
- GI50 (SNB-19): 612 nM
- GI50 (SF-539): 288 nM
- IC50 (SK-OV-3 [2]): 278 nM
- inhibition (Bos taurus): 70%
- GI50 (SK-MEL-5): 177 nM
- GI50 (HCT-15): 275 nM
- GI50 (OVCAR-4): 7730 nM
- GI50 (NCI-H23): 438 nM
- GI50 (NCI-H460): 351 nM
- GI50 (SK-MEL-2): 251 nM
- GI50 (HL-60(TB)): 190 nM
- Activity (MDA-MB-435 [3]): Active
- GI50 (UO-31): 307 nM
- GI50 (786-0): 433 nM
- GI50 (SF-295): 269 nM
- GI50 (LOX IMVI): 407 nM
- GI50 (SN12C): 854 nM
- GI50 (EKVX): 875 nM
- GI50 (NCI/ADR-RES): 164 nM
- GI50 (MDA-MB-468): 208 nM
- IC50 (HeLa [4]): 186 nM
- GI50 (DU-145): 269 nM
- GI50 (SNB-75): 185 nM
- GI50 (UACC-62): 625 nM
- IC50 (SK-OV-3 [5]): 435 nM
- GI50 (SR): 87.6 nM
- GI50 (K562): 179 nM
- GI50 (MDA-MB-231): 1260 nM
- GI50 (NCI-H226): 623 nM
- GI50 (M14): 218 nM
- GI50 (OVCAR-8): 639 nM
- Activity (MDA-MB-435 [6]): Active
- GI50 (A549): 723 nM
- GI50 (ACHN): 556 nM
- GI50 (RXF 393): 226 nM
- GI50 (U-251): 440 nM
- GI50 (CCRF-CEM): 315 nM
- GI50 (COLO 205): 243 nM
- IC50 (HeLa [7]): 270 nM
- GI50 (OVCAR-3): 192 nM
- GI50 (SK-MEL-28): 603 nM
- GI50 (A498): 198 nM
- GI50 (SK-OV-3 [8]): 248 nM
- GI50 (MOLT-4): 503 nM
- GI50 (TK-10): 390 nM
- GI50 (SF-268): 449 nM
- GI50 (OVCAR-5): 1670 nM
- GI50 (KM12): 181 nM
- GI50 (HCC 2998): 271 nM
- GI50 (MCF7): 314 nM
- GI50 [9]: 249 nM
- GI50 (HOP-62): 291 nM
- GI50 (PC-3): 509 nM
- GI50 (HOP-92): 4800 nM
- GI50 (SW-620): 246 nM

SMILES: COc1ccc(Nc2nc(C)nc3c2CC(C)C3)cc1 (racemic)
- IC50 (MDA-MB-435 [10]): > 10000 nM

SMILES: COc1ccc(Nc2[nH]c(C)nc3nccc2-3)cc1
- IC50 (MDA-MB-435 [10]): > 10000 nM

SMILES: COc1ccc(/C=C\c2cc(OC)c(OC)c(OC)c2)cc1OP(=O)(O)O [FOSBRETABULIN]
- IC50 (SK-OV-3 [2]): 4.5 nM
- Ratio (SK-OV-3 [11]): 1.5
- IC50 (HeLa [4]): 5.7 nM
- IC50 (SK-OV-3 [5]): 6.6 nM
- Ratio (HeLa [12]): 1.2
- IC50 (HeLa [7]): 4.7 nM

SMILES: COc1cc2c(cc1O)CC[C@@H]1[C@@H]2CC[C@]2(C)[C@@H](O)CC[C@@H]12 [2-METHOXYESTRADIOL]
- IC50 (SK-OV-3 [2]): 867 nM
- Ratio (SK-OV-3 [11]): 2.6
- IC50 (HeLa [4]): 586 nM
- IC50 (SK-OV-3 [5]): 2270 nM
- Ratio (HeLa [12]): 1
